These results are taken from paper PMC4461448 (Analytical biochemistry, 2015).

A short description of data set [1]: pH titration via PheCN fluorescence to determine N-terminal pKa. Format: physicochemical. To be noted: 20 μM peptide, pH 2-12, 25 °C, excitation 275 nm. Summed up: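 Peptides were HPLC-purified and mass-verified, and concentration was set optically from absorbance at 280 nm (ε 850 M−1 cm−1). Each pH was made by mixing peptide stocks in 25 mM H3PO4 and 25 mM NaOH, then read on a pH meter. Spectra were taken in a 1 cm cuvette at 1 nm resolution, 1 s/nm, with buffer background subtracted. Peak intensity was fitted to a two-state equation with linear acidic and basic baselines to give pKa (±0.1).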

The conditions of data set [2]: value belongs to the α-helical peptide, not the tripeptide; cited from earlier work.
The conditions of data set [3]: melittin, Gly residue at the N-terminus; cited from earlier work.

Where a SMILES comes first, the peptide text is derived from it. [ ]: non-standard residue; d: D form. Phe(4-CN) = N#Cc1ccc(C[C@H](N)C(=O)O)cc1

On to `CC(=O)NCC(=O)N[C@@H](Cc1ccc(C#N)cc1)C(=O)NCC(N)=O` [*GFCNG] (Ac-Gly-[Phe(4-CN)]-Gly-NH2), for which the “pH dependence of PheCN fluorescence intensity (acid-base titration transition)” value in data set [1] is listed as “does not show such a transition”.

With `C[C@H](N)C(=O)N[C@@H](Cc1ccc(C#N)cc1)C(=O)NCC(N)=O` [A, reference compound] (H-Ala-[Phe(4-CN)]-Gly-NH2), the “N-terminal pKa value (pKaH) of an α-helical peptide with X at the N-terminus” value (“N-terminal pKa value (pKaH) … at the N-terminus” for short) in data set [2] is on record as 8.35.

For `N#Cc1ccc(C[C@H](NC(=O)[C@@H](N)CC(=O)O)C(=O)NCC(N)=O)cc1` [D] (H-Asp-[Phe(4-CN)]-Gly-NH2), the “N-terminal pKa value (pKaH) … at the N-terminus” value in data set [2] is listed as 8.25.

`N#Cc1ccc(C[C@H](NC(=O)CN)C(=O)NCC(N)=O)cc1` [G, reference compound] (H-Gly-[Phe(4-CN)]-Gly-NH2): the “N-terminal pKa value (pKaH) … at the N-terminus” value in data set [2] is given as 8.51.

Consider `N#Cc1ccc(C[C@H](NC(=O)[C@@H](N)CCCCN)C(=O)NCC(N)=O)cc1` [K] (H-Lys-[Phe(4-CN)]-Gly-NH2), for which the “N-terminal pKa value (pKaH) … at the N-terminus” value in data set [2] was 8.12.

On to `CSCC[C@H](N)C(=O)N[C@@H](Cc1ccc(C#N)cc1)C(=O)NCC(N)=O` [M, reference compound] (H-Met-[Phe(4-CN)]-Gly-NH2), for which, in data set [2], the “N-terminal pKa value (pKaH) … at the N-terminus” value is given as 7.83.

With `N#Cc1ccc(C[C@H](NC(=O)[C@@H](N)CC(N)=O)C(=O)NCC(N)=O)cc1` [N] (H-Asn-[Phe(4-CN)]-Gly-NH2), the “N-terminal pKa value (pKaH) … at the N-terminus” value in data set [2] is listed as 7.07.

Take `N#Cc1ccc(C[C@H](NC(=O)[C@@H]2CCCN2)C(=O)NCC(N)=O)cc1` [P] (H-Pro-[Phe(4-CN)]-Gly-NH2): the “N-terminal pKa value (pKaH) … at the N-terminus” value in data set [2] is listed as 8.85.

Consider `N#Cc1ccc(C[C@H](NC(=O)[C@@H](N)CO)C(=O)NCC(N)=O)cc1` [S] (H-Ser-[Phe(4-CN)]-Gly-NH2), for which, in data set [2], the “N-terminal pKa value (pKaH) … at the N-terminus” value is 7.63.

Take `CC(C)[C@H](N)C(=O)N[C@@H](Cc1ccc(C#N)cc1)C(=O)NCC(N)=O` [V] (H-Val-[Phe(4-CN)]-Gly-NH2): the “N-terminal pKa value (pKaH) … at the N-terminus” value in data set [2] is on record as 8.14.

On to melittin, for which the “N-terminal pKa of the amino group” value in data set [3] was 7.85.
